# In PMC7271564 (Haematologica, 2019):
# “Also recorded” adds a separate entry of the source.
# Tests used:
# CD138+CD38- plasma cells = assay: HTFC drug sensitivity assay, plasma cell subset; type: cell-based, human; settings: CD138+CD38- plasma cells compared to CD138+CD38+ or other cells, MM samples
# Outline: (§1)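 Cohort I comprised 16 samples: 3 healthy PB, 3 AML and 10 MM. Samples were tested in 96-well plates against six compounds by no-wash high-throughput flow cytometry (iQue Screener PLUS). Two antibody panels defined up to ten subsets, including CD138+CD38± plasma cells and CD34+CD38± progenitors. Per-population cell counts gave dose–response curves, from which DSS and IC50 were derived. Results were shown as mean±SEM per disease group.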
# monocytes (CD14+) = assay: HTFC drug sensitivity assay, monocytes; type: cell-based, human; settings: for response of monocytes, in words: mean of 16 samples (3 healthy, 3 AML, 10 MM), Cohort I
# Outline: (§2)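 Three healthy PB samples were screened ex vivo with 71 compounds at 5 concentrations in 384-well plates. The assay was a no-wash multiplexed flow cytometry run on an iQue Screener PLUS. Six subsets were gated by surface antigen: CD19+, CD56+, CD3+CD4+, CD3+CD8+, CD3+CD56+ and CD14+. Cell counts per subset gave dose–response curves, and DSS was derived from these.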
# CD56+/NK cells = assay: HTFC drug sensitivity assay, NK cells; type: cell-based, human; settings: for sensitivity compared to other cell types, in words: NK cells, three healthy PB samples, 71-drug screen
# Outline: as §2
# CD19+/B cells = assay: High throughput no-wash flow cytometry; type: cell-based, human; settings: for sensitivity compared to other cell types, in words: B cells, three healthy PB samples, 71-drug screen
# CD34+CD38- cells (HSC) = assay: HTFC drug sensitivity assay, hematopoietic stem cells; type: cell-based, human; settings: CD34+CD38- cells from healthy donors (BM, n=2)
# [1] = system: CD34+CD38+ cells (CPC/blast); assay: HTFC drug sensitivity assay, progenitor/blast cells; type: cell-based; settings: Homo sapiens
# [2] = system: T-cell malignancies (primary samples); assay: CellTiter-Glo viability assay; type: cell-based, human; settings: similar to healthy T cells
# Outline: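 Primary BM aspirates from leukemia patients (Cohort III, n=281 total), with T-PLL samples tested as enriched CD8+ cells, were exposed to the drug panel. The endpoint was CellTiter-Glo luminescent viability. Luminescence was fitted to dose–response curves, from which a drug sensitivity score (DSS) was calculated. Comparison was against bead-enriched healthy BM CD3+ cells.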
# T-cell subsets (CD3+) = assay: HTFC drug sensitivity assay, T-cell subsets; type: cell-based, human
# Outline: as §1
smiles,measurement,setting,value
CC(C)C[C@H](NC(=O)[C@H](Cc1ccccc1)NC(=O)c1cnccn1)B(O)O [bortezomib],"ex vivo response, in words",CD138+CD38- plasma cells,resistant
Cc1nc(Nc2ncc(C(=O)Nc3c(C)cccc3Cl)s2)cc(N2CCN(CCO)CC2)n1 [dasatinib],"drug response profile (DSS clustering), in words","monocytes (CD14+); monocytes, three healthy PB samples, 71-drug screen",selective sensitivity
C[C@@H]1C[C@H]2[C@@H]3CCC4=CC(=O)C=C[C@]4(C)[C@@]3(F)[C@@H](O)C[C@]2(C)[C@@]1(O)C(=O)CO [dexamethasone],"effect on cell count, in words","CD56+/NK cells; CD56+ cells, Cohort I samples",depleted
same,"sensitivity compared to other cell types, in words",CD56+/NK cells,higher sensitivity
same,"effect on CD14+ cell count, in words",monocytes (CD14+); Cohort I samples,dose-dependent increase
same,"response of monocytes, in words",monocytes (CD14+),resistant
same,"sensitivity compared to other cell types, in words",CD19+/B cells,higher sensitivity
same,"effect on cell count, in words","CD19+/B cells; CD19+ cells, Cohort I samples",depleted
CO[C@@H]1[C@H](N(C)C(=O)c2ccccc2)C[C@H]2O[C@]1(C)n1c3ccccc3c3c4c(c5c6ccccc6n2c5c31)C(=O)NC4 [midostaurin],"sensitivity compared to other cell types, in words",CD56+/NK cells,higher sensitivity
same,"sensitivity, in words",CD34+CD38- cells (HSC),insensitive; also recorded: no effect
same,IC50,[1],0.016 µM
same,"sensitivity compared to other cell types, in words",CD19+/B cells,higher sensitivity
CC1(C)CCC(c2ccc(Cl)cc2)=C(CN2CCN(c3ccc(C(=O)NS(=O)(=O)c4ccc(N[C@H](CCN5CCOCC5)CSc5ccccc5)c(S(=O)(=O)C(F)(F)F)c4)cc3)CC2)C1 [navitoclax],"response of monocytes, in words",monocytes (CD14+),resistant
COc1ncc(-c2ccc3nccc(-c4ccnnc4)c3c2)cc1NS(=O)(=O)c1ccc(F)cc1F [omipalisib],"response (DSS), in words",[2],no response
same,"sensitivity, in words","T-cell subsets (CD3+); T-cell subsets, Cohort I samples",insensitive
same,"effect on CD3+ cell count, in words",T-cell subsets (CD3+); at concentrations of 10 and 100 nM,increase
CC1(C)CCC(CN2CCN(c3ccc(C(=O)NS(=O)(=O)c4ccc(NCC5CCOCC5)c([N+](=O)[O-])c4)c(Oc4cnc5[nH]ccc5c4)c3)CC2)=C(c2ccc(Cl)cc2)C1 [venetoclax],"sensitivity compared to other cell types, in words",CD56+/NK cells,higher sensitivity
same,"response of monocytes, in words",monocytes (CD14+),resistant
same,"sensitivity compared to other cell types, in words",CD19+/B cells,higher sensitivity
